96 molecules from ChEMBL document CHEMBL4513216, “Probing the Open Global Health Chemical Diversity Library for Multistage-Active Starting Points for Next-Generation Antimalarials” (ACS Infect Dis, 2020) can be followed below.

The data set in a line: Toxicity liver stage against HepG2, at 10uM. In kind it is cell-based. Also on record: test concentration 10 uM, cell line HepG2-A16-CD81EGFP. The settings on record: human, HepG2-A16-CD81EGFP cells; read-out: INHIBITION
The method in brief:
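Uninfected HepG2-A16-CD81EGFP cells, 3 × 10^3 per well, 1536-well, plated on prespotted compound at 10 μM final, parasite-free screening media added to match infected plates; puromycin 10 μM positive, DMSO 0.5% negative; run in parallel with 48 h PbLuc assay at 37 °C, 5% CO2; viability by CellTiter-Glo luminescence, normalized to controls.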
Take `COc1ccc(CCC(=O)NCCC2CCCO2)cc1Br` (stereo unspecified): the cytotoxicity at 10 µM came to 2.6%.
Next, `CSCC[C@H](NC(=O)Cn1ccc2c(Br)cccc21)C(=O)O`: -2.94%; `Cc1nnsc1-c1nnc2sc(C3CCC3)nn12`: -7.86%.
Next, `Cc1cc(C(=O)NCc2cc(C)oc2C)no1`: -9.98%.
The value for `CS(=O)(=O)N1CC(c2nc[nH]n2)c2cc(C(=O)NC3CCCC3)ccc21` (stereo unspecified) was -131%.
With `CCS(=O)(=O)N1C[C@H]2CN(Cc3ccc(OC)cc3)C(=O)[C@H]2C1`, the cytotoxicity at 10 µM is -1.34%.
Next, `CC(C)Nc1ncnc2c1CCN(C(=O)[C@H]1CCCO1)CC2`: -0.685%.
`O=C(Nc1ccccc1)N1CCC2(CC(=O)N(c3ccsc3)C2)C1` (stereo unspecified): the cytotoxicity at 10 µM is 2.58%.
Next, `Cc1ccoc1C(=O)N1CCO[C@H]2[C@H](OCc3ccncc3)CC[C@@H]21`: 9.06%.
Take `COc1cc2nc(C)n(CC(=O)NCCCN(C)C)c(=O)c2cc1OC`: the cytotoxicity at 10 µM turned out to be 2.11%.
For the molecule `O=C1CC2(CCN(S(=O)(=O)C3CC3)C2)CN1c1cncnc1` (stereo unspecified), the cytotoxicity at 10 µM was -11.9%.
The value for `CCn1nnc2c1C(COC)CN(C(=O)COc1ccccc1)C2` (stereo unspecified) was -17.1%; that for `O=C([C@@H]1CCO[C@@H]2CCN(Cc3cccnc3)C[C@H]21)N1CCCCO1` was -1.17%.
Next, `COc1cccc(Cn2cc(N3C(=O)[C@H]4CCCC[C@H]4C3=O)cn2)c1`: -11.9%; `Cc1cc(C(F)(F)F)nc(C2CCN(C(=O)CO)CC2)n1`: -2.14%.
Next, `CNc1cncc(C2CCCN2C(=O)CCn2ccnc2)n1` (stereo unspecified): 3.91%; `COc1ccccc1CC(=O)N1CCN(Cc2ccco2)C[C@@H]1C`: 2.08%.
With `COCC(=O)N1CC(c2ccnc(Nc3cc(C(F)(F)F)ccn3)n2)C1`, the cytotoxicity at 10 µM was determined as 11.2%.
Consider `Cc1nnc(Nc2cccc(C3CCN(Cc4ncc[nH]4)CC3)n2)s1`, for which the cytotoxicity at 10 µM is -24%.
Next, `CCc1cc(C(=O)N2Cc3ccccc3OC3(CCOCC3)C2)on1`: -9.54%.
Consider `Cc1sc2c(C3CCCN(C(C)C)C3)nc(C)n2c1C` (stereo unspecified), for which the cytotoxicity at 10 µM was -13.8%.
Turning to `Cc1nc(C)c(C(=O)N2CCc3nc4sc(C)cc4c(=O)n3CC2)o1`, the cytotoxicity at 10 µM is -9.31%.
The value for `CN1CCC(CN(C)C(=O)c2cc(C3CCCN3C)ccn2)CC1` (stereo unspecified) was -28.3%.
Next, `Cc1noc(C)c1-c1cccc(CC2CCN(C(=O)c3cscn3)C2)n1` (stereo unspecified): -6.66%; `O=C(c1ccccn1)N1CCC(Cc2cnc3[nH]ccc3c2)CC1`: -7.75%; `Cn1cc(C(=O)N2CCCC(Cc3cnccn3)C2)cn1` (stereo unspecified): -8.16%.
Next, `CCOc1ccc(N(CCC#N)C(=O)c2ccnc(SC)c2)cc1`: -2.6%; `CN(C)S(=O)(=O)c1ccc(F)c(NC(=O)COCC2CC2)c1`: 3.71%; `O=C(c1cc(C2CCCC2)no1)N1CCCCC1`: -3.05%.
On to `CC(C)Cn1ccnc1CNC(=O)NC(C)c1nccs1` (stereo unspecified), for which the cytotoxicity at 10 µM is -14.3%.
Next, `O=C(C1CCCOC1)N(CC(F)F)c1cccc(Cl)c1` (stereo unspecified): 8.27%; `Cc1nc(NS(=O)(=O)c2cc(Br)ccc2C)no1`: 1.68%.
For `COC(=O)C1CCCN1C(=O)c1ccc(Cl)cc1F` (stereo unspecified), the cytotoxicity at 10 µM was -7.7%.
The value for `NS(=O)(=O)c1ccc(NCc2ccco2)c2ncccc12` was -153%; that for `CN(Cc1csc2ccccc12)C(=O)NC1CCS(=O)(=O)C1` (stereo unspecified) was -42.1%.
Next, `Cc1ccc(C(=O)NCC(O)CN2CCCC2=O)cc1Cl` (stereo unspecified): -8.69%; `Cc1cc(C)n(CC2CCN(CC(O)Cn3cccn3)CC2)n1` (stereo unspecified): -5.58%.
Next, `COCCC1(CNC(=O)Nc2ccc(-n3ccnn3)cc2)CCC1`: -0.677%; `Cc1nc(S(=O)(=O)NCCC(=O)NCc2ccsc2)cn1C`: 3.68%.
Turning to `Cc1cc(S(=O)(=O)N2CCCc3cc(Cl)ccc32)sc1C(=O)O`, the cytotoxicity at 10 µM was -16%.
The value for `Cc1cnn(CCNCc2ccc(S(C)(=O)=O)cc2)c1` was 7.55%; that for `CCN(CC(=O)NC)C(=O)c1cc(-c2cccc(Cl)c2)no1` was 8.5%; that for `O=S(=O)(Cc1ccccc1F)Cc1nnnn1C1CC1` was -16.5%.
Next, `CCN(CC)S(=O)(=O)NCCc1cc(C)ccc1OC`: -2.64%; `CC1CN(C(=O)c2ccc(=O)n(C)c2)c2ccccc2NC1=O` (stereo unspecified): -2.09%.
The value for `Cn1cnnc1-c1cncc(NCc2ccccc2Br)c1` was 6.53%; that for `CN(C)c1ncc(CNS(=O)(=O)c2cccc3ccccc23)n1C` was 8.32%.
As for `Cc1cc(C)cc(OCCCn2nc3ccccn3c2=O)c1`, the cytotoxicity at 10 µM stood at 3.95%.
The value for `CC(=O)NCCc1ccc(S(=O)(=O)Nc2cc(F)ccc2C)s1` was -13.6%; that for `CC(CO)(NC(=O)NCc1ccc(Br)s1)C1CC1` (stereo unspecified) was 4.68%; that for `Cc1cncc(NC(=O)c2ccc(CN3CCC(CO)CC3)cc2)c1` was 19%.
The value for `CCCS(=O)(=O)NC(=O)c1ccc(Br)o1` was -6.11%.
Next, `O=C(Nc1ccccc1Oc1cccc(F)c1)C1CCS(=O)(=O)C1` (stereo unspecified): 2.64%.
For the molecule `CCc1ccc(CC)c(NCC(=O)N2CCCC(NC(C)=O)C2)c1` (stereo unspecified), the cytotoxicity at 10 µM was -5.87%.
As for `CCOCC(O)CN1CCN(C(=O)c2cccc(F)c2)CC1` (stereo unspecified), the cytotoxicity at 10 µM is -11.1%.
As to `Cc1ccc2c(c1)[C@@H](CC(=O)N1CCN(C)CC1)CCO2`, the cytotoxicity at 10 µM was -11.1%.
The value for `CCC(CO)N(Cc1ccco1)C(=O)c1sccc1NC(C)=O` (stereo unspecified) was 3.36%; that for `COc1ccc2c(c1)OCC(CNC(=O)c1cc(C(C)C)on1)C2` (stereo unspecified) was 0.0723%.
Next, `Cc1ccc(F)c(C(=O)N2C[C@@H](C(=O)O)[C@H](c3ccccc3)C2)c1Cl`: -6.06%; `O=C(CSc1ccccc1)Nc1cnn(CC(=O)N2CCCO2)c1`: -0.969%.
Next, `Cc1cccc(CNC2CC(=O)N(CCc3cccc(Cl)c3)C2)n1` (stereo unspecified): -134%; `COCc1noc(CC2CN(c3ncnc4sc(C)c(C)c34)CCO2)n1` (stereo unspecified): -0.649%; `Fc1cccc(C2CCCCN2Cc2nc(-c3cnccn3)no2)c1` (stereo unspecified): -3.02%.
For `COc1cc(C(=O)N2CC[C@@H](NC(=O)c3ccccn3)[C@H](O)C2)ccn1`, the cytotoxicity at 10 µM turned out to be 0.894%.
Next, `CN(Cc1cc(C2CC2)on1)C(=O)CN1C(=O)OC(C)(C)C1=O`: -127%; `COc1ccc(OCc2cc(C(=O)N3CC=CC3)n[nH]2)c(Cl)c1`: 7.26%; `Cc1nnc2sc(-c3cc(C(C)C)n[nH]3)nn12`: -7.88%.
`CCC(=O)N1CCN(c2cc(-n3cnc(C)c3C)nc(C)n2)CC1`: the cytotoxicity at 10 µM was -4.56%.
Next, `O=C(Cc1cnccn1)N1CCC(c2nccn2CC2CC2)CC1`: -7.54%; `COCCN(C)C[C@@H]1CN(C(=O)c2c(C)cccc2OC)C[C@@H]1CO`: -4.26%.
Take `CC(NC(=O)Cc1cccs1)c1nnc2n1CCC2` (stereo unspecified): the cytotoxicity at 10 µM is -7.56%.
Consider `Cn1cnc(S(=O)(=O)NCCCN2CCCCCC2=O)c1Cl`, for which the cytotoxicity at 10 µM is -15.6%.
The value for `CC(C)c1ccc(OCCNC(=O)N2CCS(=O)(=O)CC2)cc1` was -5.54%; that for `CCOc1ccccc1CNC(=O)N1CCC(Cc2cnn(C)c2)C1` (stereo unspecified) was -7.3%; that for `CC(C)c1nnc2n1CCN(CC(=O)N1CCc3sccc3C1)C2` was -10.4%.
Next, `Cc1nc(C)n(CC2CCCCN2Cc2nc(-c3ccco3)no2)n1` (stereo unspecified): -10.6%; `Cc1cc(C)n(CC2CCCN2C(=O)CCc2ccncc2)n1` (stereo unspecified): -14.4%.
Regarding `CC(C)c1nc2c(n1C)CCN(CC(=O)Nc1nncs1)C2`, the cytotoxicity at 10 µM is -10.1%.
Next, `CC(C)c1nnc2n1CCN(C(=O)c1ccc3c(c1)CCC3)C2`: -10.7%; `COc1ccccc1NC(=O)NCCCn1nc2ccccn2c1=O`: -18%; `Cc1cc(C2CCCN2Cc2nc3ccccc3o2)on1` (stereo unspecified): -17%.
With `O=C1COc2ccc(C(=O)N3CCCC(n4ccnc4)C3)cc2N1` (stereo unspecified), the cytotoxicity at 10 µM was -13.5%.
Next, `c1ccc(-n2nnnc2CN2CCCC(Cn3cncn3)C2)cc1` (stereo unspecified): 0.962%; `Fc1ccc(CN2CCCN(Cc3cscn3)CC2)cc1`: 2.62%; `Cn1ccnc1CNC(=O)c1ccnc(C2CCNCC2)c1`: 5.8%.
Next, `CN(C)c1ncc(-c2cncn2CCc2ccc3c(c2)OCCO3)cn1`: -1.04%; `Cc1c[nH]nc1C1CCCN1Cc1ncc[nH]1` (stereo unspecified): 4.99%; `N#Cc1cccc(CN2Cc3nccn3CC(CN3CCCC3)C2)c1` (stereo unspecified): -135%.
The value for `CN1CC(=O)N(c2ccsc2)CC12CCN(S(C)(=O)=O)C2` (stereo unspecified) was -26.1%; that for `CCC(CC)C(=O)N1CCOC2(COCCN(CC(=O)NC)C2)C1` (stereo unspecified) was 2.35%.
With `c1ccn(Cc2nnc3n2CCCN(Cc2ccoc2)C3)c1`, the cytotoxicity at 10 µM was 0.993%.
The value for `CC(C)CCN1CCC2(CC1)CN(C(=O)c1cnccn1)CCO2` was -12.6%.
Next, `CCc1ccc(CN2C[C@@H]3COC[C@H](NS(C)(=O)=O)[C@@H]3C2)o1`: -2.01%; `Cc1noc(C)c1CN1C[C@H](OCC2CCN(C)CC2)[C@H]2COC[C@H]21`: -4.49%; `N#Cc1ccccc1CN1C[C@@H]2CC[C@H]1CN(C(=O)c1cccnc1)C2`: -0.849%.
The value for `CCn1cc(-n2cc3nc(N(C)C)[nH]cc-3c2=O)cn1` was 10.2%.
